From ChEMBL document CHEMBL3108662, “Controlled oxygen release from pyridone endoperoxides promotes cell survival under anoxic conditions” (J Med Chem, 2013)
Activity calls are given as the source filed them. The rule behind the calls is not given here.

Columns and labels:
[1] = Induction of oxygen release in H2O/D2O; format: physicochemical
[2] = Drug degradation in H2O/D2O assessed as byproduct formation at 37 degC by 1H-NMR spectroscopic analysis; format: physicochemical
[3] = Half life in H2O/D2O at 37 degC by 1H-NMR spectroscopic analysis; format: ADME
[4] = Cytotoxicity against rat primary smooth muscle cells assessed as growth inhibition under anoxic condition up to 100 ug/mL measured over 4 days by WST-1 assay; format: cell-based; conditions: 96 h
Summary of the method: (§1)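 Primary smooth muscle cells freshly isolated from rat bladder, seeded at 4000 cells/cm² in DMEM/10% FBS/1% Pen/Strep. Additive dissolved in 1:50 H₂O/DMSO and added at 10–200 µg/mL, with or without vitamin C (100 or 200 µg/mL). Normoxic at 37°C, 5% CO₂, or anoxic in sealed N₂-degassed medium, up to 4 days. WST-1 read on days 1–4 (3 h, A450). Triplicates, normalized to untreated = 100%.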

Rattus norvegicus [5] = species: Rattus norvegicus; experiment: Growth promoting activity in rat primary smooth muscle cells under anoxic condition at 50 ug/mL measured over 4 days by WST-1 assay in presence of 100 ug/mL vitamin C; format: functional; summary of the method: as §1
Rattus norvegicus [6] = species: Rattus norvegicus; experiment: Growth promoting activity in rat primary smooth muscle cells under normoxic condition at 10 to 50 ug/mL measured over 4 days by WST-1 assay; format: functional; summary of the method: as §1
[7] = Induction of oxygen release in H2O/D2O relative to DMSO-treated control; format: physicochemical
3T3 [8] = experiment: Growth promoting activity in […] cells under anoxic condition at 29 uM measured on day 1 by WST-1 assay in presence of 100 ug/mL vitamin C; format: functional, cell-based
Summary of the method: (§2)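 3T3 fibroblasts plated at 4000 cells/cm² in DMEM/F-12 with 10% FBS and 1% Pen/Strep. Compound in 1:50 H2O/DMSO was added at 10, 50, 100 or 200 µg/mL, alone or with vitamin C in water (100 or 500 µg/mL). Run normoxic (37°C, 5% CO2) or anoxic (N2-degassed medium, sealed bags under N2, no medium change, up to 4 days). WST-1 read at 450 nm after 3 h on days 1-4. Growth normalized to untreated control as 100%. Triplicates.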

[9] = Induction of singlet oxygen release in water at 0.1 mM measured every 10 mins by SOSG assay in presence of 0.37 mM vitamin C; format: physicochemical; conditions: buffer, 100 µM
Summary of the method: (§3)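 Singlet oxygen sensor green was dissolved in MeOH. Compound was dissolved in MeOH, then diluted in water, with or without vitamin C dissolved in water. Fluorescence (ex/em 488/525 nm) recorded every 10 min at 37 °C. Blanks of SOSG or SOSG/vitamin C were subtracted. Triplicates.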

[10] = Induction of singlet oxygen release in water at 0.1 mM measured every 10 mins by SOSG assay; format: physicochemical; conditions: buffer, 100 µM; summary of the method: as §3
[11] = Cytotoxicity against rat primary smooth muscle cells assessed as growth inhibition under anoxic condition at 50 ug/mL measured over 4 days by WST-1 assay in presence of 200 ug/mL vitamin C; format: cell-based; conditions: 96 h
Summary of the method: (§4)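 Primary smooth muscle cells freshly isolated from rat bladder, plated at 4000 cells/cm² in DMEM/F-12, 10% FBS, 1% Pen/Strep. Compound was added from 1:50 H2O/DMSO at 10–200 µg/mL, with or without vitamin C in water at 100 or 200 µg/mL. Normoxic (37°C, 5% CO2) or anoxic runs: N2-degassed medium, plates sealed under N2 for up to 4 days without medium change. WST-1 absorbance at 450 nm after 3 h, days 1-4. Normalized to untreated control as 100%. Triplicates.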

[12] = Cytotoxicity against rat primary smooth muscle cells assessed as growth inhibition under anoxic condition at 50 ug/mL measured over 4 days by WST-1 assay; format: cell-based; conditions: 96 h; summary of the method: as §4
Rattus norvegicus [13] = species: Rattus norvegicus; experiment: Growth promoting activity in rat primary smooth muscle cells under normoxic condition at 29 uM measured over 4 days by WST-1 assay in presence of 100 ug/mL vitamin C; format: functional; summary of the method: as §4
Rattus norvegicus [14] = species: Rattus norvegicus; experiment: Growth promoting activity in rat primary smooth muscle cells under anoxic condition at 29 uM measured over 4 days by WST-1 assay in presence of 100 ug/mL vitamin C; format: functional; summary of the method: as §4
Rattus norvegicus [15] = species: Rattus norvegicus; experiment: Growth promoting activity in rat primary smooth muscle cells under normoxic condition at 50 ug/mL measured over 4 days by WST-1 assay in presence of 100 to 200 ug/mL vitamin C; format: functional; summary of the method: as §4
[16] = Cytotoxicity against rat primary smooth muscle cells assessed as growth inhibition under normoxic condition at 50 ug/mL measured over 4 days by WST-1 assay; format: cell-based; conditions: 96 h; summary of the method: as §4
3T3 [17] = experiment: Cytotoxicity against […] cells assessed as growth inhibition under anoxic condition at 29 uM measured on day 1 by WST-1 assay in presence of 100 ug/mL vitamin C; format: cell-based; conditions: 3t3, 29 µM; summary of the method: as §2
3T3 [18] = experiment: Cytotoxicity against […] cells under normoxic condition at 29 uM measured over 4 days by WST-1 assay in presence of 100 ug/mL vitamin C; format: cell-based; conditions: 3t3, 96 h; summary of the method: as §2
3T3 [19] = experiment: Cytotoxicity against […] cells under anoxic condition at 29 uM measured over 4 days by WST-1 assay in presence of 100 ug/mL vitamin C; format: cell-based; conditions: 3t3, 96 h; summary of the method: as §2
3T3 [20] = experiment: Cytotoxicity against […] cells assessed as growth inhibition under anoxic condition at 50 ug/ml measured over 4 days by WST-1 assay in presence of vitamin C; format: cell-based; conditions: 3t3, 96 h; summary of the method: as §2
3T3 [21] = experiment: Cytotoxicity against […] cells assessed as growth inhibition under normoxic condition at 50 ug/ml measured over 4 days by WST-1 assay in presence of vitamin C; format: cell-based; conditions: 3t3, 96 h; summary of the method: as §2
3T3 [22] = experiment: Cytotoxicity against […] cells assessed as growth inhibition under anoxic condition at 200 ug/ml measured over 4 days by WST-1 assay in presence of vitamin C relative to control; format: functional, cell-based; summary of the method: as §2
3T3 [23] = experiment: Cytotoxicity against […] cells assessed as growth inhibition under normoxic condition at 200 ug/ml measured over 4 days by WST-1 assay in presence of vitamin C relative to control; format: cell-based; conditions: 3t3, 96 h; summary of the method: as §2
3T3 [24] = experiment: Growth promoting activity in rat 3T3 cells under normoxic condition at 100 to 200 ug/mL measured on day 1 by WST-1 assay in presence of 500 ug/mL vitamin C; format: functional, cell-based; summary of the method: as §2
3T3 [25] = experiment: Cytotoxicity against […] cells assessed as growth inhibition under normoxic condition at 100 ug/ml measured on day 4 by WST-1 assay in presence of vitamin C relative to control; format: cell-based; summary of the method: as §2
3T3 [26] = experiment: Cytotoxicity against […] cells assessed as growth inhibition under anoxic condition at 29 to 580 uM measured over 4 days by WST-1 assay in presence of 100 ug/mL vitamin C; format: cell-based; conditions: 3t3, 96 h; summary of the method: as §2
3T3 [27] = experiment: Cytotoxicity against […] cells assessed as growth inhibition under anoxic condition at 29 uM measured over 4 days by WST-1 assay; format: cell-based; conditions: 3t3, 96 h; summary of the method: as §2
3T3 [28] = experiment: Cytotoxicity against […] cells assessed as growth inhibition under normoxic condition at 29 to 580 uM measured over 4 days by WST-1 assay in presence of 100 ug/mL vitamin C; format: cell-based; conditions: 3t3, 96 h; summary of the method: as §2
3T3 [29] = experiment: Cytotoxicity against […] cells assessed as growth inhibition under normoxic condition measured over 4 days by WST-1 assay; format: cell-based; conditions: 3t3, 96 h; summary of the method: as §2
[30] = Cytotoxicity against rat primary smooth muscle cells assessed as growth inhibition under normoxic condition measured over 4 days by WST-1 assay; format: cell-based; conditions: 96 h; summary of the method: as §4
3T3 [31] = experiment: Cytotoxicity against […] cells assessed as growth inhibition under anoxic condition at 100 ug/ml measured on day 4 by WST-1 assay in presence of vitamin C relative to control; format: cell-based; summary of the method: as §2
Rattus norvegicus [32] = species: Rattus norvegicus; experiment: Growth promoting activity in rat primary smooth muscle cells under normoxic condition at 100 to 200 ug/mL measured over 4 days by WST-1 assay; format: functional; summary of the method: as §1
[33] = Cytotoxicity against rat primary smooth muscle cells assessed as growth inhibition under normoxic condition at 100 to 200 ug/mL measured over 4 days by WST-1 assay; format: cell-based; conditions: 96 h; summary of the method: as §1
3T3 [34] = experiment: Growth promoting activity in […] cells assessed as change in cell growth under anoxic condition at 100 ug/ml measured over 4 days by WST-1 assay; format: functional, cell-based
Summary of the method: (§5)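 3T3 fibroblasts seeded at 4000 cells/cm² in DMEM/10% FBS/1% Pen/Strep. Additive from 1:50 H₂O/DMSO at 10–200 µg/mL, with or without vitamin C (100 or 500 µg/mL). Normoxic at 37°C, 5% CO₂, or anoxic with N₂-degassed medium and N₂ glove-bag handling in sealed bags, no medium change, up to 4 days. Daily WST-1 (1:10, 3 h, A450). Triplicates, normalized to untreated control = 100%.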

3T3 [35] = experiment: Growth promoting activity in […] cells under anoxic condition at 500 ug/mL measured on day 1 by WST-1 assay; format: functional, cell-based; summary of the method: as §5
3T3 [36] = experiment: Cytotoxicity against […] cells assessed as growth inhibition under normoxic condition at 500 ug/mL after 2 days by WST-1 assay; format: cell-based; conditions: 3t3, 48 h; summary of the method: as §5

With `COCCOCCOCCOC(=O)CN1C(=O)C2(C)C=C(C)C1(C)OO2` (configuration not stated) the Activity [1] was 10%, the Drug degradation [2] was greater than 50% and the half-life [3] was 15 h.

With `COCCOCCOCCOC(=O)Cn1cccc(C)c1=O` the Activity [4] was “Non-toxic”, the Activity (Rattus norvegicus [5]) was “inactive” and the Activity (Rattus norvegicus [6]) was “inactive”.

In the case of `COCCOCCOCCOC(=O)CN1C(=O)C2C=CC1(C)OO2` (configuration not stated), the Activity [1] is reported as 50%, the Drug degradation [2] is reported as greater than 50% and the half-life [3] is reported as 4 h.

In the case of `COCCOCCOCCOC(=O)CN1C(=O)C2C=CC1OO2` (configuration not stated), the Activity [7] is reported as 18% and the half-life [3] is reported as 0.5 h.

For `COCCOCCOCCOC(=O)CN1C(=O)C2(C)C=C(C)C1OO2` (configuration not stated), the Activity [7] was 47% and the half-life [3] was 13 h.

With `COCCOCCOCCOC(=O)CN1C(=O)C2(C)C=CC1OO2` (configuration not stated) the Activity (3T3 [8]) was “Active”, the Activity [9] was “Not Active” and the Activity [10] was “Active”. The Activity [11] was “Toxic”, the Activity [12] was “Toxic” and the Activity (Rattus norvegicus [13]) was “Active”. For the same molecule, the Activity (Rattus norvegicus [14]) was “Active”, the Activity (Rattus norvegicus [15]) was “Active” and the Activity [16] was “Toxic”. For the same molecule, the Activity (3T3 [17]) was “Non-toxic”, the Activity (3T3 [18]) was “Toxic” and the Activity (3T3 [19]) was “Toxic”. The Activity (3T3 [20]) was “Toxic”, the Activity (3T3 [21]) was “Toxic” and the Activity (3T3 [22]) was “inactive”. The Activity (3T3 [23]) was “Non-toxic”, the Activity (3T3 [24]) was “Active” and the “fold change (FC)” value (3T3 [25]) was 10. The Activity (3T3 [26]) was “Non-toxic”, the Activity (3T3 [27]) was “Non-toxic” and the Activity (3T3 [28]) was “Non-toxic”. The “growth inhibition (GI)” value (3T3 [29]) was “Dose-dependent effect”, the “growth inhibition (GI)” value [30] was “Dose-dependent effect” and the Drug degradation [2] was 20%. The Activity [7] was 78% and the “fold change (FC)” value (3T3 [31]) was 2.

With `O=C1O[C@H]([C@@H](O)CO)C(O)=C1O` [ASCORBIC ACID] the Activity (Rattus norvegicus [32]) was “inactive”, the Activity [33] was “Non-toxic” and the Activity (3T3 [34]) was “inactive”. The Activity (3T3 [35]) was “Active” and the Activity (3T3 [36]) was “Toxic”.

`COCCOCCOCCOC(=O)CN1C(=O)C2(C)C=CC1(C)OO2` (configuration not stated) gave an Activity [1] of 50%, a Drug degradation [2] greater than 50% and a half-life [3] of 4 h.
